In ChEMBL document CHEMBL1782044, “Aspartic vinyl sulfones: inhibitors of a caspase-3-dependent pathway” (Eur J Med Chem, 2011):
Calls of active or inactive are those of the source. The rule behind the calls is not given here.

Each compound was assayed against T1, Caspase-3 (Homo sapiens) (UniProt P42574) (assay: Inhibition of human recombinant caspase-3 assessed as fluorescent 7-amido-4-methylcoumarin release using Ac-DEVD-AMC as peptide substrate at <200 uM by fluorometric assay). Conditions: not given.
T1 sequence (whole entry): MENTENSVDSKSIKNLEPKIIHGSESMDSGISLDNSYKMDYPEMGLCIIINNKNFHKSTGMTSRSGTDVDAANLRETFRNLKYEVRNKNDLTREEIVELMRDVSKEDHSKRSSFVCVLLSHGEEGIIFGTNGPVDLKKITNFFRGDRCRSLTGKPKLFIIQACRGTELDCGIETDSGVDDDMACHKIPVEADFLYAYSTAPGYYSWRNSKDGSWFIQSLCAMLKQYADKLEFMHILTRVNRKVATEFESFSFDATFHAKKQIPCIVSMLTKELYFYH
Outline: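 Recombinant human caspase-3 (stock 10 U/ml in assay buffer) mixed with inhibitor at various concentrations. Reaction started with AMC substrate at 200 (final). Buffer was 20 mM HEPES, 2 mM EDTA, 0.1% CHAPS, 5 mM DTT, pH 7.4. AMC release followed continuously at 37 °C by fluorescence, excitation 360 nm and emission 460 nm. IC50 determined.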

| inhibition | SMILES |
| --- | --- |
| inactive | C[C@H](NC(=O)OCC1c2ccccc2-c2ccccc21)C(=O)N[C@H](/C=C/S(=O)(=O)c1ccccc1)CC(=O)O |
| inactive | C[C@H](NC(=O)OCc1ccccc1)C(=O)N[C@H](/C=C/S(=O)(=O)c1ccccc1)CC(=O)O |
| inactive | CC[C@H](C)[C@H](NC(=O)OCC1c2ccccc2-c2ccccc21)C(=O)N[C@H](/C=C/S(C)(=O)=O)CC(=O)O |
| inactive | CC(C)[C@H](NC(=O)OCC1c2ccccc2-c2ccccc21)C(=O)N[C@H](C(=O)N[C@H](/C=C/S(=O)(=O)c1ccccc1)CC(=O)O)C(C)C |
| inactive | CC(C)[C@H](NC(=O)OCC1c2ccccc2-c2ccccc21)C(=O)N[C@H](C(=O)N[C@H](/C=C/S(C)(=O)=O)CC(=O)O)C(C)C |
| inactive | C[C@H](NC(=O)OCC1c2ccccc2-c2ccccc21)C(=O)N[C@H](/C=C/S(C)(=O)=O)CC(=O)O |
| inactive | C[C@H](NC(=O)OCc1ccccc1)C(=O)N[C@H](/C=C/S(C)(=O)=O)CC(=O)O |
| inactive | CC[C@H](C)[C@H](NC(=O)OCC1c2ccccc2-c2ccccc21)C(=O)N[C@H](/C=C/S(=O)(=O)c1ccccc1)CC(=O)O |

These compounds were tested on Saccharomyces cerevisiae (assay: Growth stimulation in Saccharomyces cerevisiae CG379 transformed with empty vector at 5 to 100 uM after 2 days). Conditions: in vivo, 48 h.
Type: organism-based

| Activity [%] | SMILES |
| --- | --- |
| 2.8 | O=C(O)C[C@@H](/C=C/S(=O)(=O)c1ccccc1)NC(=O)OCC1c2ccccc2-c2ccccc21 |
| 1.9 | CC[C@H](C)[C@H](NC(=O)OCc1ccccc1)C(=O)N[C@H](/C=C/S(=O)(=O)c1ccccc1)CC(=O)O |
| -1 | CC(C)[C@H](NC(=O)OCc1ccccc1)C(=O)N[C@H](/C=C/S(C)(=O)=O)CC(=O)O |
| -3.3 | CC[C@H](C)[C@H](NC(=O)OCc1ccccc1)C(=O)N[C@H](/C=C/S(C)(=O)=O)CC(=O)O |
| 1.3 | CC(C)[C@H](NC(=O)OCC1c2ccccc2-c2ccccc21)C(=O)N[C@H](/C=C/S(=O)(=O)c1ccccc1)CC(=O)O |
| -7 | CC(C)[C@H](NC(=O)OCC1c2ccccc2-c2ccccc21)C(=O)N[C@H](/C=C/S(C)(=O)=O)CC(=O)O |
| 1.7 | CS(=O)(=O)/C=C/[C@H](CC(=O)O)NC(=O)OCC1c2ccccc2-c2ccccc21 |

What follows are compounds tested on Saccharomyces cerevisiae (assay: Growth stimulation in Saccharomyces cerevisiae CG379 transformed with empty vector at 5 to 50 uM after 2 days). Conditions: in vivo, 48 h.
Type: organism-based

| Activity [%] | SMILES |
| --- | --- |
| 1.7 | CC(=O)N[C@@H](CC(=O)O)C(=O)N[C@@H](CCC(=O)O)C(=O)N[C@H](C(=O)N[C@@H](CC(=O)O)C(=O)CCl)C(C)C |
